Data set [1] has as its target T1, Glutamate carboxypeptidase 2 (Homo sapiens, UniProt Q04609). Put plainly: Inhibition of PSMA in human LNCaP cells assessed as cell surface binding per 10^6 cells using 177Lu-labeled compound after 45 mins by gamma counting analysis. It counts as cell-based. In outline: (§1)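 LNCaP cells (10^5/well) seeded on poly-L-lysine 24 h before. Incubated 45 min at 37 °C with 32 nM 177Lu-labelled compound (25 GBq/µmol) in Opti-MEM, with or without 500 µM 2-PMPA as blocker. Four ice-cold PBS washes, surface fraction stripped with 50 mM glycine pH 2.8, internalized fraction released by 0.3 M NaOH lysis. Both fractions gamma-counted, specific values given as %IA/10^6 cells. Triplicate.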
Target sequence in this assay (Q04609 whole entry, looked up): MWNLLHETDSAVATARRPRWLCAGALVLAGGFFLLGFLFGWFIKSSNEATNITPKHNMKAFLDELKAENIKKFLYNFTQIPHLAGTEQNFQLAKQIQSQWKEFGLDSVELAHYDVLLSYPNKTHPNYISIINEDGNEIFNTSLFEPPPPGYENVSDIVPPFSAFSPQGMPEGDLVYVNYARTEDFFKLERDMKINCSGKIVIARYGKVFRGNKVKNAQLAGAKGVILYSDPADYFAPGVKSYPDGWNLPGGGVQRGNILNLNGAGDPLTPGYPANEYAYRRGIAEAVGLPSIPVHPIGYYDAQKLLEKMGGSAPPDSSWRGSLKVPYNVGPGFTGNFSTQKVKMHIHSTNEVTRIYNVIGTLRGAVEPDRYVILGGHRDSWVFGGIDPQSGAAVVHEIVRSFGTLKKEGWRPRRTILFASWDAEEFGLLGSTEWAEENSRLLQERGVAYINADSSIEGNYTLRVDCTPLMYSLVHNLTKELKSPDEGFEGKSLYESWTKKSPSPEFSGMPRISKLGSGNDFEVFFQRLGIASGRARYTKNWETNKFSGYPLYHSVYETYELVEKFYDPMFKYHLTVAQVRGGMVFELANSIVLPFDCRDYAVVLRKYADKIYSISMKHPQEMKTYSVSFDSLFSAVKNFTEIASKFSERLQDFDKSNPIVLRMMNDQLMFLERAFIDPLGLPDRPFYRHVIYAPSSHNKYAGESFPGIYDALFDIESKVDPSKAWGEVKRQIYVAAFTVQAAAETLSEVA

For data set [2], the target named is T1, Glutamate carboxypeptidase 2. Put plainly: Inhibition of PSMA in human LNCaP cells assessed as specific internalization per 10^6 cells using 177Lu-labeled compound after 45 mins by gamma counting analysis. It is filed as cell-based. An outline of the steps: as §1
Target sequence in this assay (Q04609 whole entry, looked up): as above
The nature of data set [3]: Drug uptake in iv dosed BALB/c athymic nude mouse tumor xenografted with human LNCaP cells treated with 68Ga-labeled compound measured upto 120 mins by microPET imaging analysis. It is filed as ADME, organism-based. Particulars: in vivo, 2 h; call rule not given here. In outline: (§2)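 Male BALB/c nu/nu mice, 6–8 weeks old, with subcutaneous LNCaP xenografts (6 × 10^6 cells in 50% Matrigel, right trunk) of about 1 cm. Tail-vein injection of 68Ga-labelled compound (~30 MBq, 0.5 nmol) under sevoflurane. Dynamic µPET: 60 min emission scan, then 100–120 min scan. SUVmean for tumor, muscle and kidney at 1 h; tumor/muscle ratio. One animal per compound.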
For orientation: A xenograft is tissue or cells of one species grown in another, often human tumour cells in immunodeficient mice.

A short description of data set [4]: Distribution coefficient, logD of the compound at pH 7.4 in n-octanol/0.1 M HEPES by shake flask method. It counts as physicochemical. An outline of the steps:
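Radiolabelled compound shaken to equilibrium in n-octanol / 0.1 M HEPES pH 7.4. Aliquots of both phases gamma-counted and logD calculated from the phase ratio. Mean ± SD.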

Data set [5] can be described thus: Drug uptake in iv dosed BALB/c athymic nude mouse muscle xenografted with human LNCaP cells treated with 68Ga-labeled compound measured after 1 hr by microPET imaging analysis. Conditions: in vivo. It counts as ADME, organism-based. An outline of the steps: as §2
The nature of data set [6]: Drug uptake in iv dosed BALB/c athymic nude mouse kidney xenografted with human LNCaP cells treated with 68Ga-labeled compound measured after 1 hr by microPET imaging analysis. It counts as ADME, organism-based. Conditions: in vivo. An outline of the steps: as §2
Data set [7] can be described thus: Binding affinity to human serum protein after 1 hr by gel filtration method. It counts as ADME. In general terms: Size exclusion chromatography separates by hydrodynamic size, large species first.
Data set [8] is described as follows: Retention time of the compound by HPLC. It is filed as physicochemical.
The nature of data set [9]: Drug uptake in iv dosed BALB/c athymic nude mouse tumor xenografted with human LNCaP cells treated with 68Ga-labeled compound measured after 1 hr by microPET imaging analysis. It is filed as ADME, organism-based. Particulars: in vivo. An outline of the steps: as §2
Data set [10] in a line: Ratio of drug uptake in tumor to muscle in iv dosed BALB/c athymic nude mouse xenografted with human LNCaP cells treated with 68Ga-labeled compound measured after 1 hr by microPET imaging analysis. It is filed as ADME, organism-based. Conditions: in vivo. In outline: as §2
The target of data set [11] is T1, Glutamate carboxypeptidase 2. Put plainly: Binding affinity to PSMA in human LNCaP cells after 45 mins in presence of 68Ga-labeled PSMA-10 by gamma counting assay. It is filed as cell-based.
Target sequence in this assay (Q04609 whole entry): as the sequence (Q04609 whole entry, looked up) above

Structures are written as SMILES.

Results on 6 compounds are retold here after ChEMBL document CHEMBL5252516, “Linker Modification Strategies To Control the Prostate-Specific Membrane Antigen (PSMA)-Targeting and Pharmacokinetic Properties of DOTA-Conjugated PSMA Inhibitors” (J Med Chem, 2016).

A word on the logD: it is the decadic logarithm of the distribution of all forms, ionised or not, between an organic phase and buffer at a given pH. A higher logD goes with a more lipophilic compound. With `O=C(O)CC[C@H](NC(=O)N[C@@H](CCCCNC(=O)[C@H](Cc1ccc2ccccc2c1)NC(=O)[C@H]1CC[C@H](CNC(=O)CN2CCN(CC(=O)O)CCN(CC(=O)O)CCN(CC(=O)O)CC2)CC1)C(=O)O)C(=O)O` [VIPIVOTIDE TETRAXETAN], in data set [1], the specific cell surface binding (% of applied activity per 10^6 cells) is 11.4%. Also, in data set [2], the specific internalization (% of added activity per 10^6 cells) was 16.2%. Further, in [3], the Drug uptake entry is on record as “Active”. Moreover, the pH-dependent lipophilicity (logD) in [4] was -2. Besides, the SUV was 0.07 in data set [5], 2.87 in data set [6] and 0.59 in data set [9]. For the same compound, the PB entry in data set [7] is recorded as “Not Active”. In [8], the Retention_time is 2.63 min.

The Ki is a dissociation constant, usually derived from enzyme kinetics or from competition with a known ligand. Take `O=C(O)CC[C@H](NC(=O)N[C@@H](CCCCNC(=O)c1ccc(CNC(=O)c2ccc(CNC(=O)c3ccc(CNC(=O)CN4CCN(CC(=O)O)CCN(CC(=O)O)CCN(CC(=O)O)CC4)cc3)cc2)cc1)C(=O)O)C(=O)O`: in [10], the Ratio worked out at 5.4. The specific cell surface binding (% of applied activity per 10^6 cells) in data set [1] was determined as 21.4%. Further, in data set [2], the specific internalization (% of added activity per 10^6 cells) was 12.5%. Moreover, the Drug uptake result in data set [3] was “Active”. This compound returned a log distribution coefficient (logD) in data set [4] of -2.06. The figures for the SUV in data set [5], in data set [6] and in [9] were 0.11, 4.16 and 0.58, respectively. The Ki in data set [11] was 0.53 nM. Further, the PB entry in data set [7] is listed as “Not Active”. Moreover, the Retention_time in [8] is reported as 1.95 min.

With `O=C(O)CC[C@H](NC(=O)N[C@@H](CCCCNC(=O)CCCCCNC(=O)c1ccc(CNC(=O)CN2CCN(CC(=O)O)CCN(CC(=O)O)CCN(CC(=O)O)CC2)cc1)C(=O)O)C(=O)O`, the Ratio in data set [10] is recorded as 3.8. Further, the specific cell surface binding (% of applied activity per 10^6 cells) in data set [1] worked out at 17.7%. Also, the specific internalization (% of added activity per 10^6 cells) in [2] amounted to 2.11%. Further, the Drug uptake result in [3] is on record as “Not Active”. The same compound returned a pH-dependent lipophilicity (logD) in [4] of -1.92. Further, the SUV in data set [5] is reported as 0.08; in data set [6] it was 4.7; in data set [9], 0.3. For the same compound, the Ki in [11] amounted to 15.3 nM. Also, the PB entry in data set [7] is given as “Not Active”. In [8], this compound registered a Retention_time of 1.74 min.

In the case of `O=C(O)CC[C@H](NC(=O)N[C@@H](CCCCNC(=O)[C@H]1CC[C@H](CNC(=O)c2ccc(CNC(=O)CN3CCN(CC(=O)O)CCN(CC(=O)O)CCN(CC(=O)O)CC3)cc2)CC1)C(=O)O)C(=O)O`, the Ratio in data set [10] was 3.9. Further, the specific cell surface binding (% of applied activity per 10^6 cells) in data set [1] was 4.49%. In addition, the specific internalization (% of added activity per 10^6 cells) in [2] was 2.7%. In addition, the Drug uptake result in data set [3] is recorded as “Not Active”. For the same compound, the log distribution coefficient (logD) in [4] was -1.43. Further, the SUV in [5] came to 0.14; in data set [6] it was 8.1; in data set [9], 0.54. For the same compound, the Ki in [11] came to 24.7 nM. In addition, in [7], the PB result was “Not Active”. Further, the Retention_time in data set [8] came to 2.07 min.

Turning to `O=C(O)CC[C@H](NC(=O)N[C@@H](CCCCNC(=O)[C@H]1CC[C@H](CNC(=O)[C@H]2CC[C@H](CNC(=O)CN3CCN(CC(=O)O)CCN(CC(=O)O)CCN(CC(=O)O)CC3)CC2)CC1)C(=O)O)C(=O)O`, in data set [10], the Ratio amounted to 2.3. Besides, the specific cell surface binding (% of applied activity per 10^6 cells) in [1] was 3.88%. Further, the specific internalization (% of added activity per 10^6 cells) in [2] turned out to be 1.43%. Moreover, in [3], the Drug uptake entry is on record as “Not Active”. Moreover, the logD in data set [4] was -1.12. Besides, the SUV in data set [5] is on record as 0.13; in data set [6], 4.29; in data set [9], 0.3. Also, the Ki in data set [11] was 21 nM. Besides, the PB result in [7] is listed as “Not Active”. The Retention_time in [8] was found to be 2.08 min.

For `O=C(O)CC[C@H](NC(=O)N[C@@H](CCCCNC(=O)[C@H](Cc1ccc2ccccc2c1)NC(=O)c1ccc(CNC(=O)CN2CCN(CC(=O)O)CCN(CC(=O)O)CCN(CC(=O)O)CC2)cc1)C(=O)O)C(=O)O`, in [10], the Ratio worked out at 5.2. The specific cell surface binding (% of applied activity per 10^6 cells) in [1] was 16.8%. Also, the specific internalization (% of added activity per 10^6 cells) in [2] worked out at 7.17%. Moreover, the Drug uptake entry in [3] is reported as “Active”. In [4], the logD was -2.1. Moreover, the SUV came out at 0.1 in [5], 3.63 in [6] and 0.52 in [9]. For the same compound, the Ki in data set [11] was 1.81 nM. Also, in [7], the PB entry was “Not Active”. This compound also displayed a Retention_time in [8] of 2.32 min.
